Activity calls are given as the source filed them. No cut-off for these calls is given here.
target: T1, Adenosine receptor A2b (Homo sapiens, UniProt P29275); assay: Binding affinity to human wild type adenosine A2B receptor expressed in Expi293F cells assessed as dissociation constant by surface plasmon resonance assay; conditions: not given
T1 sequence (P29275 whole entry): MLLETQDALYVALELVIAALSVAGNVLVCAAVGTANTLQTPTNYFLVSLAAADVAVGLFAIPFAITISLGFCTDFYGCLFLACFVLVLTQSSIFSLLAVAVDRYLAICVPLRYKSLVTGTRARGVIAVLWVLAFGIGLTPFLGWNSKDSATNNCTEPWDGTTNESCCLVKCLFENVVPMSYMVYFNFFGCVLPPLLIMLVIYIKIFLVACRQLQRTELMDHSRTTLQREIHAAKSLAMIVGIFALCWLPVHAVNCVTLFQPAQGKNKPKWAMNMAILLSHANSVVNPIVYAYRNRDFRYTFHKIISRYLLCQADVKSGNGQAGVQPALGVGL

SMILES	Kd [µM]
CC(C)NC(=O)c1cc(-c2ccccc2)[nH]n1	196
Nc1nc(-c2ccccc2)ns1	60.7
Nc1nsc(-c2ccccc2)n1	108
Cc1nn(-c2ccccc2)nc1C(N)=O	140
O=C(NCc1ccccc1)c1ccc2nonc2c1	22

Further lines, results first:

Kd [µM]	SMILES
45	Nc1nsc(-c2ccc(Cl)cc2)n1
120	Nc1ccc2nnc(-c3ccccc3)n2n1
123	O=C(Nc1ccc2ccccc2n1)c1ccco1

target: T2, Adenosine receptor A2a (Homo sapiens, UniProt P29274); assay: Antagonist activity at human adenosine A2A receptor expressed in HEK293T cells assessed as inhibition of EC20 concentration of NECA-induced cAMP accumulation by GloSensor cAMP accumulation assay; type: functional, cell-based; conditions: filed as antagonist
T2 sequence (P29274 whole entry): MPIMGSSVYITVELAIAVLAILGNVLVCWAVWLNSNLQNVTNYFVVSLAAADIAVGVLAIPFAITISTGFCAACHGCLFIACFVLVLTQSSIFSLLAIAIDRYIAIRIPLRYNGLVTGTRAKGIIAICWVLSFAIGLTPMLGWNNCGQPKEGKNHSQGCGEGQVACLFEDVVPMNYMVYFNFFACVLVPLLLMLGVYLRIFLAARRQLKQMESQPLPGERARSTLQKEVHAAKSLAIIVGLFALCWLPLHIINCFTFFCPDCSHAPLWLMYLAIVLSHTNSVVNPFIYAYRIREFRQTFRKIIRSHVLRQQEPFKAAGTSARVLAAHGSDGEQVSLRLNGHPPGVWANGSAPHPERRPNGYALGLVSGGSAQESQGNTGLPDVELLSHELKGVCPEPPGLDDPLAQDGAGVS
How it was run: (§1)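 HEK293T cells expressing A2A, GloSensor luciferase cAMP read-out; concentration–response curves run against EC20 NECA (3 nM). Data as % of maximum NECA response; mean ± SEM of at least three independent experiments in technical duplicate. Maximum tested concentration 0.63 mM where compound supply was limited; compounds also checked in cells lacking transfected A2A.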

Activity	SMILES
Active	Nc1ccc2nnc(-c3ccccc3)n2n1

target: T2, Adenosine receptor A2a; assay: Binding affinity to human wild type adenosine A2A receptor expressed in Expi293F cells assessed as inhibition constant taken from literature; conditions: not given

Ki [µM]	SMILES
0.076	Nc1nc(Nc2ccccc2)nc2c1ncn2[C@@H]1O[C@H](CO)[C@@H](O)[C@H]1O

target: T2, Adenosine receptor A2a; assay: Binding affinity to human wild type adenosine A2A receptor expressed in Expi293F cells assessed as dissociation constant by surface plasmon resonance assay; conditions: not given

SMILES	Kd [µM]
Nc1nncc(-c2ccc(Br)cc2)n1	50
Oc1ncnc2[nH]ncc12 [ALLOPURINOL]	77
CC(C)NC(=O)c1cc(-c2ccccc2)[nH]n1	49
Nc1nc(-c2ccccc2)ns1	130
Nc1nsc(-c2ccccc2)n1	139
Cc1nn(-c2ccccc2)nc1C(N)=O	410
O=C(NCc1ccccc1)c1ccc2nonc2c1	100

These reach a lower Kd. Values come first.

Kd [µM]	SMILES
9.6	Nc1nc(N)c2nccnc2n1
0.0091	Nc1nc(Nc2ccccc2)nc2c1ncn2[C@@H]1O[C@H](CO)[C@@H](O)[C@H]1O
21.8	Nc1nsc(-c2ccc(Cl)cc2)n1
1.11	Nc1ccc2nnc(-c3ccccc3)n2n1
31.8	NC(=O)c1ncoc1-c1ccccc1
40	O=C(Nc1ccc2ccccc2n1)c1ccco1

target: T2, Adenosine receptor A2a; assay: Antagonist activity at human adenosine A2A receptor expressed in HEK293T cells assessed as inhibition of EC20 concentration of NECA-induced cAMP accumulation at higher concentration by GloSensor cAMP accumulation assay; type: functional, cell-based; conditions: filed as antagonist; how it was run: as §1

Activity	SMILES
Active	Nc1nncc(-c2ccc(Br)cc2)n1
Active	CC(C)NC(=O)c1cc(-c2ccccc2)[nH]n1

target: T2, Adenosine receptor A2a; assay: Antagonist activity at human adenosine A2A receptor expressed in HEK293T cells assessed as inhibition of EC20 concentration of NECA-induced cAMP accumulation by measuring fold change in potency by GloSensor cAMP accumulation assay; type: functional, cell-based; conditions: filed as antagonist

Activity	SMILES
Active	Nc1nsc(-c2ccc(Cl)cc2)n1

target: T3, Adenosine receptor A3 (Homo sapiens, UniProt P0DMS8); assay: Binding affinity to human wild type adenosine A3 receptor expressed in Expi293F cells assessed as dissociation constant by surface plasmon resonance assay; conditions: not given
T3 sequence (P0DMS8 whole entry): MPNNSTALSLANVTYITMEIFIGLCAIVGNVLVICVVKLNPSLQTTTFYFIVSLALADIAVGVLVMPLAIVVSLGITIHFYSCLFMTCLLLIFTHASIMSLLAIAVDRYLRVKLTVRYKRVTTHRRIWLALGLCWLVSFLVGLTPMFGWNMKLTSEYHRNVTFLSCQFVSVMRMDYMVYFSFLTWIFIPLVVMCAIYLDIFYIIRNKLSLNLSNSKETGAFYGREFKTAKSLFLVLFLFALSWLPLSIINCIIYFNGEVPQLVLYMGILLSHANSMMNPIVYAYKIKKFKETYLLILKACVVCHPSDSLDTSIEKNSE

SMILES	Kd [µM]
CC(C)NC(=O)c1cc(-c2ccccc2)[nH]n1	80
Nc1nc(-c2ccccc2)ns1	50.7
Nc1nsc(-c2ccccc2)n1	102
Cc1nn(-c2ccccc2)nc1C(N)=O	101
O=C(NCc1ccccc1)c1ccc2nonc2c1	180

Next, values leading:

Kd [µM]	SMILES
36.5	Nc1nsc(-c2ccc(Cl)cc2)n1
160	Nc1ccc2nnc(-c3ccccc3)n2n1
56	O=C(Nc1ccc2ccccc2n1)c1ccco1

target: T2, Adenosine receptor A2a; assay: Allosteric modulator activity at human adenosine A2A receptor expressed in HEK293T cells assessed as stimulation of NECA-induced cAMP accumulation by GloSensor cAMP accumulation assay; type: functional, cell-based; conditions: filed as positive allosteric modulator
How it was run: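 GloSensor cAMP accumulation in HEK293T cells transiently expressing A2A; compound tested for modulation of NECA-stimulated cAMP (EC80 and EC20 NECA), concentrations up to 30 μM. Data as % of maximum NECA response; mean ± SEM of three to four experiments in at least duplicate.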

Activity	SMILES
Active	Nc1nsc(-c2ccc(Cl)cc2)n1

target: T4, Adenosine receptor A1 (Homo sapiens, UniProt P30542); assay: Binding affinity to human wild type adenosine A1 receptor expressed in Expi293F cells assessed as dissociation constant by surface plasmon resonance assay; conditions: not given
T4 sequence (P30542 whole entry): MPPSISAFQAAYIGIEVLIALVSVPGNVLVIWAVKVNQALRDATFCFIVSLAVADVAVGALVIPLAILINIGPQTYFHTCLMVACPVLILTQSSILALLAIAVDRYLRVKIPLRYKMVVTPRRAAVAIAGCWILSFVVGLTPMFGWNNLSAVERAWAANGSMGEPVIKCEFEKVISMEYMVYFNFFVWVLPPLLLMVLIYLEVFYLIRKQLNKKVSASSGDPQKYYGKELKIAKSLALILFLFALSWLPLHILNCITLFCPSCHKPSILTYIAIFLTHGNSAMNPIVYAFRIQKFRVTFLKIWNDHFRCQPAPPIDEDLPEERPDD

SMILES	Kd [µM]
Nc1nncc(-c2ccc(Br)cc2)n1	1.1
CC(C)NC(=O)c1cc(-c2ccccc2)[nH]n1	70
Nc1nc(-c2ccccc2)ns1	51.7
Nc1nsc(-c2ccccc2)n1	122
Cc1nn(-c2ccccc2)nc1C(N)=O	78
O=C(NCc1ccccc1)c1ccc2nonc2c1	92

Second part, the molecule after the results:

Kd [µM]	SMILES
20.7	Nc1nsc(-c2ccc(Cl)cc2)n1
22.9	Nc1ccc2nnc(-c3ccccc3)n2n1
59	O=C(Nc1ccc2ccccc2n1)c1ccco1

target: T2, Adenosine receptor A2a; assay: Antagonist activity at human adenosine A2A receptor expressed in HEK293T cells assessed as inhibition of NECA-induced Gs short protein activation by TRUPATH assay; type: functional, cell-based; conditions: not given

IC50 [µM]	SMILES
0.166	O=C(Nc1ccc2ccccc2n1)c1ccco1

— ChEMBL document CHEMBL5126601 (ACS Med Chem Lett, 2022)
